According to ChEMBL document CHEMBL5335782, “Discovery of new imidazotetrazinones with potential to overcome tumor resistance” (Eur J Med Chem, 2023):
Calls of active or inactive are those of the source. The calls are words filed in the database; no cut-off is given here.

Assays:
[1] = Intrinsic clearance in human liver microsomes in absence of NADPH; format: ADME, Microsome; conditions: read-out: CLH
[2] = Intrinsic clearance in rat liver microsomes in absence of NADPH; format: ADME, Microsome; conditions: read-out: CLH
[3] = Permeability of the compound assessed as drug recovery measured after 6 hrs by PAMPA assay; format: ADME; conditions: read-out: Drug recovery
Method in brief: (§1)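 PAMPA passive-diffusion assay run as contract research under the provider's protocols, with control compounds. After 6 h incubation, permeability (Pe) and percentage recovery determined.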

U373V [4] = test: Induction of cell cycle arrest in human U373V cells assessed as accumulation of cells at sub-G1 phase at 100 uM measured after 120 hrs by propidium iodide staining based flow cytometry; format: functional
[5] = Intrinsic clearance in human liver microsomes in presence of NADPH; format: ADME, Microsome; conditions: read-out: CLH
[6] = Half life of the compound in phosphate buffered saline at pH 5 by LC-MS analysis; format: physicochemical
Method in brief: (§2)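 Half-life in phosphate buffers at pH 5, 6.8 or 7.4 followed by LC-MS; mean of two independent experiments.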

[7] = Ratio of permeability across dog MDCK cells transfected with MDR1 to permeability across wild type dog MDCK cells; format: ADME, cell-based, Canis lupus familiaris
[8] = Permeability of the compound measured after 6 hrs by PAMPA assay; format: ADME; conditions: read-out: permeability; method in brief: as §1
[9] = Antiproliferative activity against MGMT-expressing human U373M cells assessed as inhibition of cell growth measured after […] by MTT assay; format: functional
Method in brief: (§3)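 Cells seeded at 6.5×10^2/well, left overnight, then exposed to vehicle or agent (n = 4-8; final 0.5–1000 μM; DMSO stocks of 50 or 10 mM diluted in medium). MTT read at time of addition and after 6 days at 37 °C, 5% CO₂. MTT 0.4 mg/mL for 4 h, formazan taken up in DMSO, A550. GI50 from non-linear regression; mean ± SD of >3 experiments.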

U373V [10] = test: Induction of cell cycle arrest in human U373V cells assessed as accumulation of cells at G2/M phase at 100 uM measured after 120 hrs by propidium iodide staining based flow cytometry; format: functional
U373M [11] = test: Induction of cell cycle arrest in MGMT-expressing human U373M cells assessed as accumulation of cells at sub-G1 phase at 100 uM measured after 120 hrs by propidium iodide staining based flow cytometry; format: functional
[12] = Half life of the compound in phosphate buffered saline at pH 7.4 by LC-MS analysis; format: physicochemical; method in brief: as §2
HCT-116 [13] = test: Induction of cell cycle arrest in MMR-deficient human HCT-116 cells assessed as loss of cell cycle integrity at 100 uM measured after 120 hrs by propidium iodide staining based flow cytometry; format: functional
[14] = Half life in rat liver microsomes in presence of NADPH; format: ADME, Microsome
HCT-116 [15] = test: Induction of cell cycle arrest in MMR-deficient human HCT-116 cells assessed as accumulation of cells at sub-G1 phase at 100 uM measured after 120 hrs by propidium iodide staining based flow cytometry (Rvb ~5%); format: functional
[16] = Drug metabolism in phosphate buffered saline assessed as half life of 5-(3-(prop-2-yn-1-yl)triaz-2-en-1-yl)-1H-imidazole-4-carboxamide at pH 7.4 by 1HNMR spectroscopy; format: ADME; conditions: buffer
U373V [17] = test: Induction of cell cycle arrest in human U373V cells assessed as accumulation of cells at S phase at 100 uM measured after 120 hrs by propidium iodide staining based flow cytometry; format: functional
[18] = Drug metabolism in phosphate buffered saline assessed as Tmax of 5-(3-(prop-2-yn-1-yl)triaz-2-en-1-yl)-1H-imidazole-4-carboxamide at pH 7.4 by 1HNMR spectroscopy; format: ADME; conditions: buffer
[19] = Half life of the compound in phosphate buffered saline at pH 6.8 by LC-MS analysis; format: physicochemical; method in brief: as §2
[20] = Half life of the compound in phosphate buffered saline at pH 7.4 by 1H NMR spectroscopic analysis; format: physicochemical
Method in brief: (§4)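 Half-life followed by ¹H NMR spectroscopy in phosphate buffers at pH 7.4 or 5.5.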

[21] = Half life in rat plasma; format: ADME, cell-free
[22] = Antiproliferative activity against human U373V cells assessed as inhibition of cell growth measured […] by MTT assay; format: functional; method in brief: as §3
[23] = Intrinsic clearance in rat liver microsomes in presence of NADPH; format: ADME, Microsome; conditions: read-out: CLH
[24] = Half life in human plasma; format: ADME, cell-free
[25] = Half life in human liver microsomes in presence of NADPH; format: ADME, Microsome
[26] = Induction of cell cycle arrest in MGMT-expressing human U373M cells assessed as accumulation of cells at G2/M phase at 100 uM measured after 120 hrs by propidium iodide staining based flow cytometry (Rvb ~ 15%); format: functional
[27] = Half life in human liver microsomes in absence of NADPH; format: ADME, Microsome
[28] = Half life in rat liver microsomes in absence of NADPH; format: ADME, Microsome
U373M [29] = test: Induction of cell cycle arrest in MGMT-expressing human U373M cells assessed as accumulation of cells at S phase at 100 uM measured after 120 hrs by propidium iodide staining based flow cytometry; format: functional
HCT-116 [30] = test: Antiproliferative activity against MMR-deficient human HCT-116 cells assessed as inhibition of cell growth measured after […] by MTT assay; format: functional; method in brief: as §3
U373M [31] = test: Induction of cell cycle arrest in MGMT-expressing human U373M cells at 100 uM measured after 120 hrs by propidium iodide staining based flow cytometry; format: functional
[32] = Selectivity ratio of GI50 for cytotoxicity against human MRC5 cells to GI50 for antiproliferative activity against MMR-deficient human HCT-116 cells; format: toxicity, cell-based; conditions: MRC5 cells versus MMR-deficient HCT-116 cells, read-out: RatioGI50
[33] = Half life of the compound in phosphate buffered saline at pH 5.5 by 1H NMR spectroscopic analysis; format: physicochemical; method in brief: as §4
[34] = Induction of cell cycle arrest in human U373V cells assessed as accumulation of cells at pre-G1 phase at 100 uM measured after 120 hrs by propidium iodide staining based flow cytometry (reference value: 1%); format: functional
HCT-116 [35] = test: Induction of cell cycle arrest in MMR-deficient human HCT-116 cells at 100 uM measured after 120 hrs by propidium iodide staining based flow cytometry; format: functional
[36] = Apparent elimination half life in human
[37] = Apparent elimination half life in human plasma
U373V [38] = test: Inhibition of cell colony formation in human U373V cells at 20 to 50 uM incubated for 24 hrs followed by drug removal and incubation in medium for 14 days; format: functional, cell-based; conditions: dose 20-50 µM
Method in brief: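 Clonogenic survival: exponentially growing cells seeded in triplicate at 400 cells/well, attached overnight, then exposed for 24 h to 0, 2, 20 or 50 μM agent. Medium then replaced with drug-free medium for 14 days, or until control colonies held ≥50 cells. Colonies fixed in cold methanol, stained with 0.5% methylene blue, counted, and expressed relative to control. 2–3 experiments.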

SMILES | microsomal CLint [1] | microsomal CLint [2] | recovery at 6 h [3] | microsomal CLint [5] | half-life [6] | Ratio [7] | Papp at 6 h [8] | GI50 [9] | Activity (U373V [10]) | half-life [12] | half-life [14] | half-life [19] | half-life [20] | half-life [21] | GI50 [22] | microsomal CLint [23] | half-life [24] | half-life [25] | half-life [27] | half-life [28] | also measured
C#CCn1nnc2c(C(N)=O)ncn2c1=O | 25.2 µL/min/mg | 29.2 µL/min/mg | 6.9% | 18.1 µL/min/mg | > 8 h | 0.93 | 1.38 ×10⁻⁶ cm/s | 26.6 µM | Active | 1.92 h | 0.655 h | 3.86 h | 0.817 h | 0.432 h | 30 µM | 35.5 µL/min/mg | 0.242 h | 1.3 h | 0.918 h | 0.812 h | Activity (U373V [4]): Active; Activity (U373M [11]): Active; Activity (HCT-116 [13]): Active; Activity (HCT-116 [15]): 96%; t1/2 [16]: 4.5 h; Activity (U373V [17]): Active; Tmax [18]: 2 h; Activity [26]: 33%; Activity (U373M [29]): Active; GI50 (HCT-116 [30]): 28.1 µM
Cn1nnc2c(C(N)=O)ncn2c1=O [TEMOZOLOMIDE] | 23 µL/min/mg | < 1 µL/min/mg | 65.3% | 27.3 µL/min/mg | > 8 h | 3.21 | 0.63 ×10⁻⁶ cm/s | 302 µM | Active | 2.47 h | > 8 h | 4.02 h | 1.53 h | 0.298 h | 51.9 µM | < 1 µL/min/mg | 0.33 h | 0.848 h | 1 h | > 8 h | Activity (U373M [31]): inactive; selectivity ratio [32]: 1.4; half-life [33]: > 100 h; Activity [34]: 9%; Activity (HCT-116 [35]): inactive; half-life [36]: 1.8 h; t1/2 [37]: 0.25 h; inhibition (U373V [38]): Active; GI50 (HCT-116 [30]): 291 µM
